Experimental findings from ChEMBL document CHEMBL5360632, “Quinazolinone Compounds Have Potent Antiviral Activity against Zika and Dengue Virus” (J Med Chem, 2023) are described below.

In data set [1] the test system is Zika virus. Kind of data set: Antiviral activity against ZIKV FLR infected in Vero cells assessed as inhibition of viral replication by measuring reduction in cytopathic effect at 10 uM preincubated with compounds for 2 hrs followed by replacement with fresh media containing compounds and measured after 48 hrs by MTT assay relative to control. To be noted: time 50 hrs. In kind it is functional. The essentials: (§1)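 Monolayers of 2 × 10^4 cells/well in DMEM with 2% FBS. Infected at 0.1 MOI together with compound for 2h. Wells washed with PBS, then fresh medium with compound added in duplicate and incubated 48h at 37 °C. Supernatant titred by end-point dilution: half-log dilutions on Vero monolayers in quadruplicate for 5–7 days, CPE by microscope then MTT. TCID50 compared with untreated; EC50 from dose-response fit of ≥2 independent experiments.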

In data set [2] the test system is Zika virus. Kind of data set: Antiviral activity against ZIKV FLR infected in Vero cells assessed as inhibition of viral replication by measuring reduction in cytopathic effect at 0.3 uM preincubated with compounds for 2 hrs followed by replacement with fresh media containing compounds and measured after 48 hrs by MTT assay relative to control. To be noted: time 50 hrs. In kind it is functional. Details: scale not given: the % may be the effect or the level left. The essentials:
as §1

The subject of data set [3] is Zika virus. Nature of the data set: Antiviral activity against ZIKV FLR infected in Vero cells assessed as reduction in NS3 viral protein level at 1 to 3 uM incubated for 48 hrs by Western blot analysis. In kind it is functional, organism-based. The note with it: dose 1-3 µM. The essentials:
(§2)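 8 × 10^5 Vero cells infected at MOI 0.1 for 2h. Virus removed and cells cultured 48h in fresh medium with 2% FBS plus compound. Cells lysed in ice-cold RIPA buffer and equal total protein separated by SDS-PAGE, then transferred to PVDF. Probed with antibodies to ZIKV NS3, capsid and NS5, with β-actin as loading reference.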

In data set [4] the test system is Zika virus. Nature of the data set: Antiviral activity against ZIKV FLR infected in Vero cells assessed as inhibition of viral replication by measuring reduction in cytopathic effect at 1 uM preincubated with compounds for 2 hrs followed by replacement with fresh media containing compounds and further incubated for 48 hrs in presence of 1 mM GSH by MTT assay. Type of data set: functional, organism-based. The note with it: time 50.0 hrs. The essentials: as §1

In data set [5] the test system is U-87 MG. Nature of the data set: Cytotoxicity against human U87 cells assessed as reduction in cell viability. To be noted: u-87mg atcc. In kind it is toxicity, cell-based.
Data set [6] concerns Zika virus. Nature of the data set: Antiviral activity against ZIKV FLR infected in Vero cells assessed as inhibition of viral replication by measuring reduction in cytopathic effect preincubated with compounds for 2 hrs followed by replacement with fresh media containing compounds and measured after 48 hrs by MTT assay. Type of data set: functional, organism-based. Put shortly:
as §1

Data set [7] has as its system Zika virus. Nature of the data set: Antiviral activity against ZIKV FLR infected in human U87 cells assessed as inhibition of viral replication at 3 uM pretreated with compounds for 2 hrs followed by replacement with fresh medium containing compound and measured after 48 hrs by MTT assay relative to control. The note with it: U-87 MG, time 50 hrs. Type of data set: functional. Put shortly: as §1

In data set [8] the test system is Zika virus. Kind of data set: Antiviral activity against ZIKV FLR infected in Vero cells assessed as reduction in number of viral RNA copies by qRT-PCR analysis. Type of data set: functional, organism-based. To be noted: dose 0.3-10 µM. The essentials: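 Viral RNA measured in cell supernatant after compound treatment. Copies/mL calculated from a standard curve.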

Data set [9] relates to Zika virus. Kind of data set: Antiviral activity against ZIKV FLR infected in Vero cells assessed as reduction in NS5 viral protein level at 1 to 3 uM incubated for 48 hrs by Western blot analysis. In kind it is functional, organism-based. To be noted: dose 1-3 µM. The essentials:
as §2

The subject of data set [10] is Zika virus. Nature of the data set: Antiviral activity against ZIKV FLR infected in human U87 cells assessed as inhibition of viral replication at 0.3 uM pretreated with compounds for 2 hrs followed by replacement with fresh medium containing compound and measured after 48 hrs by MTT assay relative to control. In kind it is functional. The note with it: U-87 MG, time 50 hrs. Put shortly:
as §1

The test system of data set [11] is Zika virus. Kind of data set: Antiviral activity against ZIKV FLR infected in human U87 cells assessed as inhibition of viral replication pretreated with compounds for 2 hrs followed by replacement with fresh medium containing compound and measured after 48 hrs by MTT assay. In kind it is functional, organism-based. To be noted: U-87 MG. Put shortly: as §1
Data set [12] deals with Zika virus. Kind of data set: Antiviral activity against ZIKV FLR infected in human U87 cells assessed as inhibition of viral replication at 1 uM pretreated with compounds for 2 hrs followed by replacement with fresh medium containing compound and measured after 48 hrs by MTT assay relative to control. In kind it is functional. To be noted: U-87 MG, time 50 hrs. The essentials: as §1

The test system of data set [13] is dengue virus type 2. Kind of data set: Antiviral activity against Dengue virus serotype 2 K0049 infected in Vero cells assessed as inhibition of viral replication pretreated for 2 hrs followed by replacement with fresh medium containing compound and measured after 48 hrs by MTT assay. In kind it is functional, organism-based. Put shortly: as §1
The subject of data set [14] is Zika virus. Nature of the data set: Antiviral activity against ZIKV FLR infected in mosquito C6/36 cells assessed as inhibition of viral replication pretreated with compounds for 2 hrs followed by replacement with fresh medium containing compound and measured after 48 hrs bt MTT assay. In kind it is functional, organism-based. The essentials:
as §1

Data set [15] has as its system Zika virus. Kind of data set: Antiviral activity against ZIKV HN16 infected in Vero cells assessed as inhibition of viral replication by measuring reduction in cytopathic effect preincubated with compounds for 2 hrs followed by replacement with fresh media containing compounds and measured after 48 hrs by MTT assay. Type of data set: functional, organism-based. The essentials: as §1

For data set [16], the system named is Zika virus. Nature of the data set: Antiviral activity against ZIKV […] infected in Vero cells assessed as reduction in viral titer at 1 uM preinoculated virus for 2 hrs with cells followed by washout of unattached viruses and further incubated with compound for 46 hrs starting from 2 hrs post washout by MTT assay relative to control. Details: scale not given: the % may be the effect or the level left. Type of data set: functional. Put shortly: (§3)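 Cells inoculated with 0.1 MOI virus for 2h, then unattached virus removed by PBS wash. Compound at 1 μM added either right after washout (0h-posttreatment) or 2h after washout (2h-posttreatment). Incubated to 48h at 37 °C, then supernatant TCID50 determined by end-point dilution with CPE/MTT read-out in quadruplicate on Vero cells, relative to untreated.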

Data set [17] deals with Zika virus. Kind of data set: Antiviral activity against ZIKV FLR infected in Vero cells assessed as reduction in capsid protein level at 1 to 3 uM incubated for 48 hrs by Western blot analysis. In kind it is functional, organism-based. To be noted: dose 1-3 µM. Put shortly: as §2
Data set [18] deals with Zika virus. Kind of data set: Antiviral activity against ZIKV FLR infected in Vero cells assessed as inhibition of viral replication by measuring reduction in cytopathic effect at 1 uM preincubated with compounds for 2 hrs followed by replacement with fresh media containing compounds and measured after 48 hrs by MTT assay relative to control. The note with it: time 50 hrs. In kind it is functional. Put shortly:
as §1

Data set [19] relates to dengue virus type 3. Nature of the data set: Antiviral activity against Dengue virus serotype 3 7431 infected in Vero cells assessed as inhibition of viral replication pretreated for 2 hrs followed by replacement with fresh medium containing compound and measured after 48 hrs by MTT assay. In kind it is functional, organism-based. The note with it: Dengue virus, 7431, Vero. The essentials:
as §1

In data set [20] the test system is Zika virus. Nature of the data set: Antiviral activity against ZIKV FLR infected in Vero cells assessed as inhibition of viral replication by measuring reduction in cytopathic effect at >=3 uM preincubated with compounds for 2 hrs followed by replacement with fresh media containing compounds and measured after 48 hrs by MTT assay relative to control. In kind it is functional. Set-up: scale not given: the % may be the effect or the level left. The note with it: time 50 hrs. The essentials: as §1

In data set [21] the test system is Zika virus. Kind of data set: Antiviral activity against ZIKV FLR infected in Vero cells assessed as reduction in viral titer at 1 uM preinoculated virus for 2 hrs with cells followed by washout of unattached viruses and further incubated with compound for 48 hrs by MTT assay relative to control. In kind it is functional. Set-up: scale not given: the % may be the effect or the level left. Put shortly: as §3

The subject of data set [22] is Zika virus. Nature of the data set: Antiviral activity against ZIKV FLR infected in human U87 cells assessed as inhibition of viral replication at 10 uM pretreated with compounds for 2 hrs followed by replacement with fresh medium containing compound and measured after 48 hrs by MTT assay relative to control. In kind it is functional. The note with it: U-87 MG, time 50 hrs. Put shortly:
as §1

The source made the active and inactive calls. The calls are words filed in the database; no cut-off is given here.

As for `COc1cccc(/C=C/c2nc3ccc(N4CCOCC4)cc3c(=O)n2-c2cccc(C(C)(C)C)c2)n1`, the values for the inhibition at 10 µM in data set [1] and in [22] were 99.9% and over 99.9%, respectively. Moreover, the Activity in [2] is 68%; in data set [8] it was “Dose-Dependent Effect”; in data set [16], 68%; in [20], over 99.9%; in data set [21], 68%. Further, the outcome in [3], in data set [4], in data set [9] and in [17] was Active. Besides, the CC50 in [5] was over 20000 nM. Besides, the 50% effective concentration (EC50) in data set [6] was found to be 180 nM; in data set [11] it was 100 nM; in [13], 210 nM; in data set [14], 230 nM; in data set [15] it was 86 nM; in data set [19] it was 120 nM. Besides, the inhibition at 3 µM in data set [7] is 99%. For the same compound, the inhibition at 0.3 µM in [10] amounted to 90%. Besides, the inhibition at 1 µM in data set [12] turned out to be 97%; in [18], 90%.
